ChEMBL document CHEMBL1146887 (J Med Chem, 2006)
The source made the active and inactive calls. No cut-off for these calls is given here. Where a SMILES comes first, the peptide text is derived from it. [ ]: non-standard residue; d: D form. The star is where a group is joined. Tyr(Nα,Nα-allyl2) = C=CCN(CC=C)[C@@H](Cc1ccc(O)cc1)C(=O)*; Aib = CC(C)(N)C(=O)O

Key:
[1] = target: T1, Delta-type opioid receptor (Homo sapiens, UniProt P41143); assay: Inverse agonist activity at human cloned delta opioid receptor expressed in CHO cells assessed as […] [35S]GTP-gamma-S binding in presence of 1 uM GDP relative to control; type: functional, cell-based; set-up: scale not given: the % may be the effect or the level left
[2] = target: Mu-type opioid receptor (Homo sapiens) (UniProt P35372); assay: Antagonist activity at human cloned mu opioid receptor expressed in CHO cells assessed as inhibition of DAMGO-stimulated [35S]GTP-gamma-S binding in presence of 10 uM GDP; type: functional, cell-based
Method in brief: (§1)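 Membranes of CHO cells expressing cloned human receptor (0.4-0.6 pmol/mg), 20-40 µg protein, with 0.5 nM [³⁵S]GTPγS, 10 µM GDP final, 1% DMSO, in 20 mM Hepes pH 7.4, 100 mM NaCl, 10 mM MgCl₂; 1 h room temperature. Agonist curves (seven concentrations, 0.32-32 000 nM) ± one test concentration (µ 3-300, δ 1-50, κ 50-300 nM). Filtration over GF/B, scintillation counting; Ke as mean ± SE, ≥3 experiments.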

[3] = target: T1, Delta-type opioid receptor; assay: Antagonist activity at human cloned delta opioid receptor expressed in CHO cells assessed as inhibition of DPDPE-stimulated [35S]GTP-gamma-S binding in presence of 10 uM GDP; type: functional, cell-based; method in brief: as §1
[4] = target: Kappa-type opioid receptor (Homo sapiens) (UniProt P41145); assay: Antagonist activity at human cloned kappa opioid receptor expressed in CHO cells assessed as inhibition of U69593-stimulated [35S]GTPgammaS binding in presence of 10 uM GDP; type: functional, cell-based; method in brief: as §1
[5] = target: Opioid receptors; mu & delta (Homo sapiens) (UniProt P41143+P35372); assay: Selectivity for human cloned delta opioid receptor over mu opioid receptor; type: protein assay
Method in brief: (§2)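 Ratios of Ke values from [³⁵S]GTPγS antagonism assays at cloned human µ, δ and κ receptors in CHO membranes, each run with 10 µM GDP final against DAMGO, DPDPE or U69593 agonist curves.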

[6] = target: Opioid receptors; delta & kappa (Homo sapiens) (UniProt P41145+P41143); assay: Selectivity for human cloned delta opioid receptor over kappa opioid receptor; type: protein assay; method in brief: as §2
[7] = target: T1, Delta-type opioid receptor; assay: Agonist activity at delta opioid receptor at 31.6 uM; type: functional
[8] = target: Mu-type opioid receptor (Homo sapiens) (UniProt P35372); assay: Intrinsic activity at mu opioid receptor in presence of 1 uM GDP; type: functional
[9] = target: Kappa-type opioid receptor (Homo sapiens) (UniProt P41145); assay: Intrinsic activity at kappa opioid receptor in presence of 1 uM GDP; type: functional
[10] = target: T1, Delta-type opioid receptor; assay: Inverse agonist activity at human cloned delta opioid receptor expressed in CHO cells assessed as […] [35S]GTP-gamma-S binding in presence of 1 uM GDP; type: functional, cell-based

Chain of Opioid receptors; mu & delta (Homo sapiens) (P35372 whole entry, looked up): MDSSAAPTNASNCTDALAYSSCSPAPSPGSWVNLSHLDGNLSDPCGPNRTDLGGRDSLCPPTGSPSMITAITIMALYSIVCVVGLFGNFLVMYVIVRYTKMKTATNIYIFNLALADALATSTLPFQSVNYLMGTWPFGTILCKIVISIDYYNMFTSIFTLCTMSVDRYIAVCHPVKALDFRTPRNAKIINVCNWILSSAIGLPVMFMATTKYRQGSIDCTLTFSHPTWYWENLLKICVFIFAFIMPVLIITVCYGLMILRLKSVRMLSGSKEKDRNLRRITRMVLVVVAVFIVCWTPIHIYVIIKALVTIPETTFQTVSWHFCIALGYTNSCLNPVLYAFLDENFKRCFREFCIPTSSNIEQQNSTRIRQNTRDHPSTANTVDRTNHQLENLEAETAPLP
Chain of Opioid receptors; mu & delta (Homo sapiens) (P41143 whole entry, looked up): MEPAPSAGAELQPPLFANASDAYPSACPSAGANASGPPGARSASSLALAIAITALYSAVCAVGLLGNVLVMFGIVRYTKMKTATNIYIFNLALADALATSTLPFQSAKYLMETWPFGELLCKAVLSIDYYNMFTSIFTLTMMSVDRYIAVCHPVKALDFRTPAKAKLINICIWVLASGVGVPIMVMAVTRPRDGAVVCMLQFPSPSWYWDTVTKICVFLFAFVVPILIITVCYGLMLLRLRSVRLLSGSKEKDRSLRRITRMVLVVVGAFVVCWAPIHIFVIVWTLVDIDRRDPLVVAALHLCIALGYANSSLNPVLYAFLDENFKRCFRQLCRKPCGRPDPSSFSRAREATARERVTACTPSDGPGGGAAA
Chain of Mu-type opioid receptor (Homo sapiens) (P35372 whole entry): as the sequence (P35372 whole entry, looked up) above
T1 sequence (P41143 whole entry): as the sequence (P41143 whole entry, looked up) above
Chain of Opioid receptors; delta & kappa (Homo sapiens) (P41143 whole entry, looked up): as above
Chain of Opioid receptors; delta & kappa (Homo sapiens) (P41145 whole entry, looked up): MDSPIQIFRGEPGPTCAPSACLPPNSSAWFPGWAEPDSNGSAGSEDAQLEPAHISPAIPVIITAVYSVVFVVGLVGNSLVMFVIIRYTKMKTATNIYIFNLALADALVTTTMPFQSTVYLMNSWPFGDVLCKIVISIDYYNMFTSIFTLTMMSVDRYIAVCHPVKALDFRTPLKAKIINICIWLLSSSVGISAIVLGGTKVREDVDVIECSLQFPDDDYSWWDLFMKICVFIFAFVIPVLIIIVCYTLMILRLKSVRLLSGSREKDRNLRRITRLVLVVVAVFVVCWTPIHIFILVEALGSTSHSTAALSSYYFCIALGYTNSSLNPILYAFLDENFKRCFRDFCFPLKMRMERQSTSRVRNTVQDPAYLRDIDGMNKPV
Chain of Kappa-type opioid receptor (Homo sapiens) (P41145 whole entry): as the sequence (P41145 whole entry, looked up) above

| SMILES | Activity [1] [%] | Ke [2] [nM] | Ke [3] [nM] | Ke [4] [nM] | Ratio Ke [5] | Ratio Ke [6] | Activity [7] | Activity [8] | Activity [9] | IC50 [10] [pM] |
| --- | --- | --- | --- | --- | --- | --- | --- | --- | --- | --- |
| C[C@H]1CN(CCCc2ccccc2)[C@@H]2C[C@@H](NC(=O)C3(c4cccs4)CCCC3)C[C@@]1(c1cccc(O)c1)C2 | 54 | 2.19 | 0.31 | 24 | 7.1 | 77 | inactive | inactive | inactive | 800 |
| CC1CN(CCCc2ccccc2)[C@@H]2C[C@@H](NC(=O)C3(c4ccccc4)CCCC3)C[C@@]1(c1cccc(O)c1)C2 (single isomer, unassigned; (+)) | 70 | 8.7 | 0.15 | 17.9 | 58 | 119 | inactive | inactive | inactive | 1800 |
| C[C@H]1CN(CCCc2ccccc2)[C@@H]2C[C@@H](NC(=O)C3(c4cccc5ccccc45)CCCC3)C[C@@]1(c1cccc(O)c1)C2 | 46 | 27.2 | 1.42 | 43.6 | 19 | 31 | inactive | inactive | inactive | 16000 |
| Cc1ccccc1/C=C/CN1C[C@H](C)[C@@]2(c3cccc(O)c3)C[C@H](NC(=O)C(C)(C)c3ccccc3)C[C@@H]1C2 | 70 | 1.02 | 0.47 | 6.7 | 2.2 | 14 | inactive | inactive | inactive | 120 |
| C[C@H]1CN(CCCc2ccccc2)[C@@H]2C[C@@H](NC(=O)C(C)(C)c3ccccc3)C[C@@]1(c1cccc(O)c1)C2 | 64 | 10.3 | 0.1 | 13.2 | 103 | 132 | inactive | inactive | inactive | 400 |
| C[C@H]1CN(CCCc2ccccc2)[C@@H]2C[C@@H](NC(=O)C3(c4ccccc4)CCCCC3)C[C@@]1(c1cccc(O)c1)C2 | 65 | 22.8 | 0.34 | 10.2 | 67 | 30 | inactive | inactive | inactive | 680 |
| C[C@@H](C(=O)N[C@@H]1C[C@@H]2C[C@](c3cccc(O)c3)(C1)[C@@H](C)CN2CCCc1ccccc1)c1ccccc1 | 78 | 9.6 | 0.14 | 8.1 | 69 | 58 | inactive | inactive | inactive | 150 |
| C=CCN(CC=C)[C@@H](Cc1ccc(O)cc1)C(=O)NC(C)(C)C(=O)NC(C)(C)C(=O)N[C@@H](Cc1ccccc1)C(=O)N[C@@H](CC(C)C)C(=O)O ({Tyr(Nα,Nα-allyl2)}-[Aib][Aib]FL-OH) | 75 | – | – | – | 5.3 | 43 | inactive | inactive | inactive | 83000 |
| Oc1ccc2c3c1O[C@H]1c4[nH]c5ccccc5c4C[C@@]4(O)[C@@H](C2)N(CC2CC2)CC[C@]314 | – | – | – | – | 157 | 77 | inactive | inactive | inactive | – |
| C[C@H]1CN(C)[C@@H]2C[C@@H](NC(=O)C3(c4ccccc4)CCCC3)C[C@@]1(c1cccc(O)c1)C2 | 79 | 43.2 | 76.8 | 61 | 0.6 | 0.8 | inactive | inactive | inactive | 95000 |
| C[C@H]1CN(C/C=C/c2ccccc2)[C@@H]2C[C@@H](NC(=O)C(C)(C)c3ccccc3)C[C@@]1(c1cccc(O)c1)C2 | 78 | 1.9 | 0.81 | 15.8 | 2.4 | 20 | inactive | inactive | inactive | 720 |
| C[C@H]1CN(CCCc2ccccc2)[C@@H]2C[C@@H](NC(=O)C3(c4ccsc4)CCCC3)C[C@@]1(c1cccc(O)c1)C2 | 86 | 2.07 | 0.24 | 7.77 | 8.8 | 33 | inactive | inactive | inactive | 450 |
| COc1ccc(C2(C(=O)N[C@@H]3C[C@@H]4C[C@](c5cccc(O)c5)(C3)[C@@H](C)CN4CCCc3ccccc3)CCCC2)cc1 | 72 | 12 | 0.67 | 2.43 | 18 | 3.6 | inactive | inactive | inactive | 480 |
| C[C@H]1CN(CCCc2ccccc2)[C@@H]2C[C@@H](NC(=O)C3(c4ccccc4)CCCCCC3)C[C@@]1(c1cccc(O)c1)C2 | 70 | 24.4 | 0.26 | 17.5 | 93 | 67 | inactive | inactive | inactive | 390 |
| CCC(CC)(C(=O)N[C@@H]1C[C@@H]2C[C@](c3cccc(O)c3)(C1)[C@@H](C)CN2CCCc1ccccc1)c1ccccc1 | 61 | 11.7 | 0.2 | 14.6 | 59 | 74 | inactive | inactive | inactive | 1800 |
| Cc1ccccc1/C=C/CN1C[C@H](C)[C@@]2(c3cccc(O)c3)C[C@H](NC(=O)C3(c4ccccc4)CCCC3)C[C@@H]1C2 | 70 | 2.51 | 0.33 | 5.6 | 7.6 | 22 | inactive | inactive | inactive | 500 |
| C[C@H]1CN(CCOc2ccccc2)[C@@H]2C[C@@H](NC(=O)C(C)(C)c3ccccc3)C[C@@]1(c1cccc(O)c1)C2 | 83 | 11.4 | 0.87 | 96.3 | 13 | 111 | inactive | inactive | inactive | 1400 |
| C[C@H]1CN(CCCc2ccccc2)[C@@H]2C[C@@H](NC(=O)C3(c4ccc5ccccc5c4)CCCC3)C[C@@]1(c1cccc(O)c1)C2 | 69 | 35 | 0.75 | 56.1 | 47 | 75 | inactive | inactive | inactive | 7700 |
| C[C@H]1CN(CCCc2ccccc2)[C@@H]2C[C@@H](NC(=O)C3(c4ccc(F)cc4)CCCC3)C[C@@]1(c1cccc(O)c1)C2 | 72 | 9.1 | 0.26 | 4.5 | 35 | 17 | inactive | inactive | inactive | 450 |
| C[C@H]1CN(CCCc2ccccc2)[C@@H]2C[C@@H](NC(=O)C3(c4ccccc4)CCC3)C[C@@]1(c1cccc(O)c1)C2 | 65 | 10.6 | 0.17 | 16 | 62 | 94 | inactive | inactive | inactive | 420 |
